Test results reported in ChEMBL document CHEMBL1154573, “New 7,20:14,20-diepoxy ent-kauranoids from Isodon xerophilus” (J Nat Prod, 2000).
In brackets after ≈: the same amount, converted by molar mass.

Tested on: K562
Assay: Cytotoxicity against human K562 cells after 48 hrs by MTT assay
Assay type: functional, cell-based
Conditions: K562, 48 h
Method in brief: (§1)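 MTT reduction assay. Cells in log-phase growth were seeded at 4 × 10⁴ cells/mL and exposed in four replicates to drug at 10⁻⁴–10⁻⁸ mol/L for 48 h at 37 °C in humidified 5% CO₂. MTT (5 mg/mL solution) was then added for a further 4 h. Formazan was dissolved in 10% SDS–5% isobutanol–HCl for 12 h at room temperature. OD was read at 570 and 630 nm, and IC50 was derived. Negative controls were saline or 1% or 0.1% DMSO.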

Compared with `C=C1C(=O)[C@@]23[C@@H]4O[C@H]5O[C@@]2(O)[C@@H](O)[C@@H]2C(C)(C)CCC[C@]52[C@@H]3[C@@H](OC(C)=O)C[C@@H]14` [XEROPHILUSIN A], `C=C1C(=O)[C@@]23[C@@H]4O[C@H]5O[C@@]2(O)[C@@H](O)[C@@H]2C(C)(C)CCC[C@]52[C@@H]3[C@@H](O)C[C@@H]14` [MACROCALIN B] is 3.6-fold higher in IC50: 2.22 µg/mL (≈ 5.49 µM) for the first, 8.07 µg/mL (≈ 22.3 µM) for the second.

First: C=C1C(=O)[C@@]23[C@@H]4O[C@H]5O[C@@]2(O)[C@@H](O)[C@@H]2C(C)(C)CCC[C@]52[C@@H]3CC[C@@H]14 [XEROPHILUSIN B]
Second: O=C1c2c(O)ccc(O)c2C(=O)c2c(NCCNCCO)ccc(NCCNCCO)c21 [MITOXANTRONE]
The IC50 of the first is 22-fold higher: 0.73 µg/mL (≈ 2.11 µM) for the first, 0.0334 µg/mL (≈ 0.0751 µM) for the second.

Tested on: HL-60
Assay: Cytotoxicity against human HL60 cells after 48 hrs by MTT assay
Assay type: functional, cell-based
Conditions: HL-60, 48 h
Method in brief: as §1

Compared with `C=C1C(=O)[C@@]23[C@@H]4O[C@H]5O[C@@]2(O)[C@@H](O)[C@@H]2C(C)(C)CCC[C@]52[C@@H]3[C@@H](OC(C)=O)C[C@@H]14` [XEROPHILUSIN A], `C=C1C(=O)[C@@]23[C@@H]4O[C@H]5O[C@@]2(O)[C@@H](O)[C@@H]2C(C)(C)CCC[C@]52[C@@H]3[C@@H](O)C[C@@H]14` [MACROCALIN B] is 4.6-fold higher in IC50: 0.45 µg/mL (≈ 1.11 µM) for the first, 2.05 µg/mL (≈ 5.66 µM) for the second.

`C=C1C(=O)[C@@]23[C@@H]4O[C@H]5O[C@@]2(O)[C@@H](O)[C@@H]2C(C)(C)CCC[C@]52[C@@H]3CC[C@@H]14` [XEROPHILUSIN B] and `O=C1c2c(O)ccc(O)c2C(=O)c2c(NCCNCCO)ccc(NCCNCCO)c21` [MITOXANTRONE] are the same in IC50: 0.29 µg/mL (≈ 0.837 µM) for the first, 0.29 µg/mL (≈ 0.652 µM) for the second.

Tested on: not listed separately
Assay: Cytotoxicity against human HCT cells after 48 hrs by MTT assay
Assay type: functional, cell-based
Conditions: not given
Method in brief: as §1

`O=C1c2c(O)ccc(O)c2C(=O)c2c(NCCNCCO)ccc(NCCNCCO)c21` [MITOXANTRONE] gave an IC50 of 1.54 µg/mL (≈ 3.46 µM).

Tested on: MKN-28
Assay: Cytotoxicity against human MKN28 cells after 48 hrs by MTT assay
Assay type: functional, cell-based
Conditions: MKN-28, 48 h
Method in brief: as §1

Compared with `C=C1C(=O)[C@@]23[C@@H]4O[C@H]5O[C@@]2(O)[C@@H](O)[C@@H]2C(C)(C)CCC[C@]52[C@@H]3[C@@H](OC(C)=O)C[C@@H]14` [XEROPHILUSIN A], `C=C1C(=O)[C@@]23[C@@H]4O[C@H]5O[C@@]2(O)[C@@H](O)[C@@H]2C(C)(C)CCC[C@]52[C@@H]3[C@@H](O)C[C@@H]14` [MACROCALIN B] is 14-fold higher in IC50: 0.12 µg/mL (≈ 0.297 µM) for the first, 1.68 µg/mL (≈ 4.64 µM) for the second.

Going from `C=C1C(=O)[C@@]23[C@@H]4O[C@H]5O[C@@]2(O)[C@@H](O)[C@@H]2C(C)(C)CCC[C@]52[C@@H]3CC[C@@H]14` [XEROPHILUSIN B] to `O=C1c2c(O)ccc(O)c2C(=O)c2c(NCCNCCO)ccc(NCCNCCO)c21` [MITOXANTRONE], the IC50 falls from 0.17 µg/mL (≈ 0.491 µM) to 0.02 µg/mL (≈ 0.045 µM) (8.5-fold).
